Source: ChEMBL document CHEMBL2086353, “Design, synthesis and structure-activity relationship of novel inhibitors against H5N1 hemagglutinin-mediated membrane fusion” (Eur J Med Chem, 2012)
Calls of active or inactive are those of the source. No cut-off for these calls is given here.

Tested on: Influenza A virus
Assay: Antiviral activity against Influenza A virus (A/Thailand/Kan353/2004(H5N1)) assessed as inhibition of viral infection
Type: functional, organism-based

SMILES | IC50 [µM]
O=C(NCCN1CCCCC1)c1cc(F)cc(C(F)(F)F)c1 | 27

Tested on: not listed separately
Assay: Inhibition of Influenza A virus (A/Anhui/1/2005(H5N1)) hemagglutininin-mediated membrane fusion assessed as inhibition of H5N1 pesudovirus infection of MDCK cells using A/Anhui/1/2005(H5N1) hemagglutinin plasmid and NA plasmid from N1 subtype strain A/Thailand/Kan353/ 2004 infected in 293T cells by luciferase reporter gene assay
Type: cell-based
In short: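 MDCK target cells grown in DMEM with glutamine and 10% FCS. Compound at indicated concentrations preincubated with H5N1 HA/NA-pseudotyped luciferase-reporter particles (1 ng p24/well) for 30 min at 37 °C. Mixture then added to cells for 48 h. Cells PBS-washed and lysed, and luciferase activity read on a luminometer.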

SMILES | IC50 [µM]
CN1CCN(CCCNC(=O)c2cc(F)cc(C(F)(F)F)c2)CC1 | 84.3
O=C(OCCN1CCCCC1)c1cc(F)cc(C(F)(F)F)c1 | 61.2
CC(NC(=O)c1cc(C(F)(F)F)cc(C(F)(F)F)c1)c1ccc2ccccc2c1 (stereo unspecified) | 40.8
O=C(NCCN1CCCCC1)c1cc(C(F)(F)F)cc(C(F)(F)F)c1 | 2.51
O=C(NCCN1CCCC1)c1cc(O)c(O)cc1O | 41.5
O=C(NCCc1cccs1)c1cncc(Cl)c1 | 9.2
O=C(NC1CCCCC1)c1cccc(C(F)(F)F)c1 | 7.8
O=S(=O)(NCCN1CCCCC1)c1cccc(C(F)(F)F)c1 | 54.9
O=C(NCCc1ccccc1)c1cc(F)cc(C(F)(F)F)c1 | 0.33
O=C(NCCc1ccccc1)c1cccc(C(F)(F)F)c1 | 80
O=C(NCCOC(=O)c1cc(F)cc(C(F)(F)F)c1)c1cc(F)cc(C(F)(F)F)c1 | 60
CC(NC(=O)c1cc(F)cc(C(F)(F)F)c1)c1ccc2ccccc2c1 (stereo unspecified) | 49
O=C(NCCN1CCCC1)c1cc(C(F)(F)F)cc(C(F)(F)F)c1 | 1.71
O=C(NCCN1CCCCC1)c1cc(F)cc(C(F)(F)F)c1 | 0.37
O=C(NCCN1CCOCC1)c1cc(C(F)(F)F)cc(C(F)(F)F)c1 | 9.89
O=C(NCCc1cccs1)c1cc(C(F)(F)F)cc(C(F)(F)F)c1 | 2.44
O=C(NCCc1cccs1)c1cccc(C(F)(F)F)c1 | 4.33
O=C(NCCc1ccccc1)c1cc(C(F)(F)F)cc(C(F)(F)F)c1 | 2.47
O=C(NCCN1CCOCC1)c1cc(F)cc(C(F)(F)F)c1 | 1.22
O=C(NCCN1CCCCC1)c1cncc(Br)c1 | 5.13
O=C(NCCc1cccs1)c1cc(F)cc(C(F)(F)F)c1 | 0.22
O=C(NCCN1CCCCC1)c1cncc(Cl)c1 | 6.25
O=C(NCCN1CCCC1)c1cc(F)cc(C(F)(F)F)c1 | 0.38
O=C(NCc1ccncc1)c1cc(F)cc(C(F)(F)F)c1 | 0.56
CN1CCN(CCCNC(=O)c2cc(C(F)(F)F)cc(C(F)(F)F)c2)CC1 | 66.6
O=C(NCc1cccnc1)c1cc(C(F)(F)F)cc(C(F)(F)F)c1 | 2.46
O=C(NCCc1cccs1)c1cncc(Br)c1 | 7.61

Tested on: MDCK
Assay: Inhibition of Vesicular stomatitis virus G hemagglutininin-mediated membrane fusion assessed as inhibition of […] infection of MDCK cells by luciferase reporter gene assay
Type: cell-based
In short: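 Specificity control: VSV-G-pseudotyped luciferase-reporter particles replace the H5N1 pseudovirus. Compound preincubated with particles (1 ng p24/well) for 30 min at 37 °C, then added to MDCK cells (DMEM, 10% FCS) for 48 h. Lysate luciferase read on a luminometer.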

SMILES | inhibition
O=C(NCCc1cccs1)c1cc(F)cc(C(F)(F)F)c1 | inactive
O=C(NCCN1CCCC1)c1cc(F)cc(C(F)(F)F)c1 | inactive
O=C(NCc1ccncc1)c1cc(F)cc(C(F)(F)F)c1 | inactive
